Results published in ChEMBL document CHEMBL1123111, “Potential inhibitors of S-adenosylmethionine-dependent methyltransferases. 8. Molecular dissections of carbocyclic 3-deazaadenosine as inhibitors of S-adenosylhomocysteine hydrolase” (1985).

What was measured:
[1] = target: Adenosylhomocysteinase (Bos taurus) (UniProt Q3MHL4); experiment: Evaluated for the inhibition of bovine liver S-adenosyl-homocysteine hydrolase at concentration 2.0 mM
L929 [2] = experiment: Compound was evaluated for cellular toxicity by [3H]thymidine incorporation into DNA of uninfected L-929 cells after 72 hr exposure; assay type: functional, Mus musculus; set-up: concentration or dose not given beside the values
Procedure, shortened: (§1)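 Uninfected mouse L-929 monolayers (2.5 × 10^6 cells/60-mm dish) exposed to 10 µM compound or no drug in serum-free KU-1 medium for 36 or 72 h. Then pulsed with [3H]thymidine. Cells trypsinized, precipitated in 10% TCA at 4 °C, and precipitates collected on glass-fibre filters. Filters solubilized and counted by liquid scintillation. Incorporation expressed as percent of untreated controls.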

L929 [3] = experiment: Ability to inhibit Vaccinia virus plaque formation after 72 hr in monolayer cultures of mouse L-929 cells; assay type: functional; set-up: concentration or dose not given beside the values
L929 [4] = experiment: Compound was evaluated for cellular toxicity by [3H]thymidine incorporation into DNA of uninfected L-929 cells after 36h exposure; assay type: functional, Mus musculus; set-up: concentration or dose not given beside the values
Procedure, shortened: as §1

Sequence of Adenosylhomocysteinase (Bos taurus) (Q3MHL4 whole entry, looked up): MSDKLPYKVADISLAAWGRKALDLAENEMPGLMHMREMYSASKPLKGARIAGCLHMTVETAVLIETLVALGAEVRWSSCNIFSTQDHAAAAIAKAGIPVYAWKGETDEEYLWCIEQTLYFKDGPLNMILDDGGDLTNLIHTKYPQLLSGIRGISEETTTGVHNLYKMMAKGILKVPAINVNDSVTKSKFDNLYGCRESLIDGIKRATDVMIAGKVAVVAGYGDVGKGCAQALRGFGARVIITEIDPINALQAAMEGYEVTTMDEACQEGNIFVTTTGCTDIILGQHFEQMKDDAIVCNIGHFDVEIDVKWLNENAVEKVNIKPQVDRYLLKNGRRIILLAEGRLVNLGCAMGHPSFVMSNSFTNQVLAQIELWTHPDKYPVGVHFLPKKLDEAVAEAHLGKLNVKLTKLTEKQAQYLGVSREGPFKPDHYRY

| Compound | inhibition [1] | Control (L929 [2]) | Inhibition (L929 [3]) | Control (L929 [4]) |
| --- | --- | --- | --- | --- |
| Nc1nccc2c1ncn2C(CO)CCCO (centres undefined) | 50% | 140% | 27% | 91% |
| Nc1nccc2c1ncn2CCO | 27% | 113% | 33% | 95% |
| Nc1nccc2c1ncn2CC(O)CO (centres undefined) | 95% | 138% | 53% | 88% |
| Nc1nccc2c1ncn2[C@@H]1C[C@H](CO)[C@@H](O)[C@H]1O [3-DEAZAARISTEROMYCIN A] |  | 246% | 95% | 86% |
| Nc1nccc2c1ncn2CCCCO | 12% | 110% | 51% | 102% |
